Experimental data: ChEMBL document CHEMBL1154802, “Antiestrogenic constituents of the Thai medicinal plants Capparis flavicans and Vitex glabrata” (2009)
Calls of active or inactive are those of the source. No cut-off for these calls is given here.

Tests used:
MCF7 [1] = assay: Stimulation of human MCF7 cell proliferation up to 100 uM after 96 hrs by alamar blue assay relative to estradiol; format: functional, cell-based
Procedure, shortened: (§1)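 Compounds were given alone at 0.1, 1, 10 and 100 µM, and stimulation of proliferation was compared with estradiol at 1–100 pM. Cell proliferation assay as in an earlier report.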

T47D [2] = assay: Stimulation of human T47D cell proliferation up to 100 uM after 96 hrs by alamar blue assay relative to estradiol; format: functional, cell-based; procedure, shortened: as §1
MCF7 [3] = assay: Antiestrogenic activity in human MCF7 cells assessed as drug level causing inhibition of 100 pM E2-enhanced cell proliferation to level equivalent to 50 pM E2 after 96 hrs by alamar blue assay; format: functional
Procedure, shortened: (§2)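 Cells seeded at 1 × 10^4 per well in phenol red-free RPMI with 5% DCC-treated FBS. E2 was added from a 20 nM solution to give 100 pM and preincubated 1 h at 37 °C, 5% CO2. Compounds were then added at 0.1, 1, 10 and 100 µM for 96 h, with serially diluted tamoxifen as positive control. Antagonism was judged from cell populations. iEqE values were obtained by linear regression over four concentrations.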

MCF7 [4] = assay: Antiestrogenic activity in human MCF7 cells assessed as drug level causing inhibition of 100 pM E2-enhanced cell proliferation to level equivalent to 10 pM E2 after 96 hrs by alamar blue assay; format: functional; procedure, shortened: as §2
MCF7 [5] = assay: Antiestrogenic activity in human MCF7 cells assessed as drug level causing inhibition of 100 pM E2-enhanced cell proliferation to level equivalent to 1 pM E2 after 96 hrs by alamar blue assay; format: functional; procedure, shortened: as §2
T47D [6] = assay: Antiestrogenic activity in human T47D cells assessed as drug level causing inhibition of 100 pM E2-enhanced cell proliferation to level equivalent to 50 pM E2 after 96 hrs by alamar blue assay; format: functional; procedure, shortened: as §2
T47D [7] = assay: Antiestrogenic activity in human T47D cells assessed as drug level causing inhibition of 100 pM E2-enhanced cell proliferation to level equivalent to 10 pM E2 after 96 hrs by alamar blue assay; format: functional; procedure, shortened: as §2
T47D [8] = assay: Antiestrogenic activity in human T47D cells assessed as drug level causing inhibition of 100 pM E2-enhanced cell proliferation to level equivalent to 1 pM E2 after 96 hrs by alamar blue assay; format: functional; procedure, shortened: as §2

SMILES	Activity (MCF7 [1])	Activity (T47D [2])	Activity (MCF7 [3])	Activity (MCF7 [4])	Activity (MCF7 [5])	Activity (T47D [6])	Activity (T47D [7])	Activity (T47D [8])
OC[C@H]1O[C@@H](Oc2cc([C@H]3OC[C@]4(O)[C@@H](c5ccc6c(c5)OCO6)OC[C@]34O)ccc2O)[C@H](O)[C@@H](O)[C@@H]1O [KHAINAOSIDE A]	inactive	inactive	<0.1 µM	<0.1 µM	<0.1 µM	<0.1 µM	<0.1 µM	3 µM
CC/C(=C(\c1ccccc1)c1ccc(OCCN(C)C)cc1)c1ccccc1 [TAMOXIFEN]	–	–	0.1 µM	0.2 µM	0.4 µM	0.1 µM	0.7 µM	9 µM
COc1cc(C[C@H](CO)[C@@H](CO[C@@H]2O[C@H](CO)[C@@H](O)[C@H](O)[C@H]2O)Cc2cc(OC)c(O)c(OC)c2)cc(OC)c1O	inactive	inactive	<0.1 µM	0.8 µM	93 µM	0.6 µM	>100 µM	>100 µM
COc1cc([C@H]2Oc3c(OC)cc(/C=C/CO)cc3[C@@H]2CO)ccc1O[C@@H]1O[C@H](CO)[C@@H](O)[C@H](O)[C@H]1O	inactive	inactive	0.3 µM	>100 µM	>100 µM	<0.1 µM	63 µM	>100 µM
Oc1ccc([C@H]2OC[C@H]3[C@@H]2CO[C@@H]3c2ccc(O)c(O)c2)cc1O	inactive	inactive	0.2 µM	31 µM	94 µM	0.2 µM	26 µM	73 µM
OC/C=C/c1ccc2c(c1)O[C@H](c1ccc(O)c(O)c1)[C@@H](CO)O2 [ISOAMERICANOL A]	inactive	inactive	<0.1 µM	6 µM	>100 µM	<0.1 µM	9 µM	>100 µM
OC[C@@H]1Oc2ccc([C@H]3OC[C@H]4[C@@H]3CO[C@@H]4c3ccc(O)c(O)c3)cc2O[C@H]1c1ccc(O)c(O)c1 [PRINCEPIN]	inactive	inactive	0.3 µM	4 µM	7 µM	0.4 µM	1 µM	6 µM
COc1cc(O[C@@H]2O[C@H](CO)[C@@H](O)[C@H](O)[C@H]2O)ccc1O [TACHIOSIDE]	inactive	inactive	<0.1 µM	0.2 µM	>100 µM	<0.1 µM	10 µM	>100 µM
C[C@@H](/C=C/[C@]1(O)[C@]2(C)CO[C@@]1(C)CC(=O)C2)O[C@@H]1O[C@H](CO)[C@@H](O)[C@H](O)[C@H]1O [SPIONOSIDE B]	inactive	inactive	<0.1 µM	<0.1 µM	15 µM	0.2 µM	61 µM	>100 µM
COc1cc(O)cc(OC)c1O[C@@H]1O[C@H](CO)[C@@H](O)[C@H](O)[C@H]1O [LEONURISIDE]	inactive	inactive	<0.1 µM	<0.1 µM	>100 µM	0.4 µM	39 µM	>100 µM
